Reference: ChEMBL document CHEMBL1148398, “Design, synthesis, and biological evaluation of thio-containing compounds with serum HDL-cholesterol-elevating properties” (2004)

How the values were obtained:
Cricetinae gen. sp. [1] = assay: Effect of compound on aspartate aminotransferase (AST) levels in 3rd group of cholesterol-fed male hamsters at 30 mg/kg/day after 14 days of treatment; settings: Mesocricetus auratus
Cricetinae gen. sp. [2] = assay: Percent change in triglycerides following oral administration of compound in hypercholesterolemic hamsters at 100 mg/kg/day for 14 days; format: functional
Outline: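 Male Syrian Golden hamsters pre-fed chow plus 0.25% cholesterol for 2 weeks and kept on it. Dosed 100 mg/kg/day by oral gavage in 2% Tween 80/saline for 14 days. Serum total cholesterol and glycerol-blanked triglycerides read enzymatically; lipoproteins separated by FPLC with cholesterol measured in each fraction. % change versus vehicle controls; six per group, p < 0.05.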

Rattus norvegicus [3] = assay: Effect of compound on high-density lipoprotein cholesterol levels in 3rd group of normal chow-fed male rats after a dose of 5 mg/kg/day; format: functional, organism-based
Rattus norvegicus [4] = assay: Effect of compound on thyroxine levels in 2nd group of normal chow-fed male rats after a dose of 2 mg/kg/day; format: functional, organism-based
Outline: (§1)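 Male Sprague–Dawley CD rats, 60–80 g, on standard chow with reverse 12 h light/dark cycle. One oral gavage dose daily for 4 days, suspended in 1.3% Tween 80 and 0.25% CMC. Fasted overnight; sacrificed 24 h after the last dose. Serum TC on clinical analyzer, lipoproteins by FPLC with cholesterol per fraction, T4 on analyzer. Mean ± SEM, six rats per group.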

Cricetinae gen. sp. [5] = assay: Effect of compound on total plasma cholesterol levels in 1st group of cholesterol-fed male hamsters at 3 mg/kg/day after 14 days of treatment; settings: Mesocricetus auratus
Rattus norvegicus [6] = assay: Percent change in high-density lipoprotein cholesterol in hypercholesterolemic rats dosed at 100 mg/kg/day for 8 days; format: functional
Rattus norvegicus [7] = assay: Effect of compound on lactic dehydrogenase (LDH) levels in 6th group of normal chow-fed male rats after a dose of 50 mg/kg/day; format: functional, organism-based
Outline: (§2)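 Male Sprague–Dawley CD rats, 60–80 g, on chow with a reverse 12 h light/dark cycle. Given one oral gavage dose daily for 4 days, suspended in 1.3% Tween 80/0.25% CMC. Fasted overnight and sacrificed 24 h after the last dose for blood and liver. Serum liver enzymes read on a clinical analyzer. Six per group, mean ± SEM.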

Cricetinae gen. sp. [8] = assay: Effect of compound on thyroxine levels in 1st group of cholesterol-fed male hamsters at 3 mg/kg/day after 14 days of treatment; settings: Mesocricetus auratus
Mesocricetus auratus [9] = assay: Effect of compound on liver weight in 3rd group of cholesterol-fed male hamsters at 30 mg/kg/day after 14 days of treatment
Rattus norvegicus [10] = assay: Effect of compound on lactic dehydrogenase (LDH) levels in 5th group of normal chow-fed male rats after a dose of 20 mg/kg/day; format: functional, organism-based
Outline: as §2

Rattus norvegicus [11] = assay: Effect of compound on liver weight in 4th group of normal chow-fed male rats after a dose of 10 mg/kg/day; format: functional
Outline: as §2

Rattus norvegicus [12] = assay: Effect of compound on liver weight in 2nd group of normal chow-fed male rats after a dose of 2 mg/kg/day; format: functional
Outline: as §2

Cricetinae gen. sp. [13] = assay: Effect of compound on low-density lipoprotein cholesterol levels in 4th group of cholesterol-fed male hamsters at 100 mg/kg/day after 14 days of treatment; settings: Mesocricetus auratus
Rattus norvegicus [14] = assay: Effect of compound on low-density lipoprotein cholesterol levels in 2nd group of normal chow-fed male rats after a dose of 2 mg/kg/day; format: functional, organism-based
Outline: as §1

Rattus norvegicus [15] = assay: Effect of compound on triglyceride levels in 5th group of normal chow-fed male rats after a dose of 20 mg/kg/day; format: functional, organism-based
Outline: (§3)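 Male Sprague–Dawley CD rats (60–80 g) on Purina 5001 chow with a reverse 12 h light/dark cycle. Dosed once daily by oral gavage for 4 days, suspended in 1.3% Tween 80 / 0.25% CMC. Fasted overnight and bled 24 h after the last dose. Serum TC and glycerol-blanked TG measured enzymatically; VLDL-C by FPLC fractionation with cholesterol assay. n=6, mean ± SEM.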

Cricetinae gen. sp. [16] = assay: Effect of compound on high-density lipoprotein cholesterol levels in 1st group of cholesterol-fed male hamsters at 3 mg/kg/day after 14 days of treatment; format: functional, organism-based
Rattus norvegicus [17] = assay: Effect of compound on total plasma cholesterol levels in 6th group of normal chow-fed male rats after a dose of 50 mg/kg/day; format: functional, organism-based
Outline: as §3

Rattus norvegicus [18] = assay: Effect of compound on relative liver weight in 4th group of normal chow-fed male rats after a dose of 10 mg/kg/day; format: functional
Outline: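 Chow-fed male Sprague–Dawley CD rats, 60–80 g, dosed by oral gavage once daily for 4 days in 1.3% Tween 80/0.25% CMC. Fasted overnight and sacrificed 24 h after the last dose. Liver weight expressed as % of body weight at termination. Six per group, mean ± SEM.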

Rattus norvegicus [19] = assay: Effect of compound on total plasma cholesterol levels in 2nd group of normal chow-fed male rats after a dose of 2 mg/kg/day; format: functional, organism-based
Outline: as §1

Rattus norvegicus [20] = assay: Effect of compound on liver weight in 5th group of normal chow-fed male rats after a dose of 20 mg/kg/day; format: functional
Outline: as §2

Mesocricetus auratus [21] = assay: Effect of compound on alanine aminotransferase (ALT) levels in 3rd group of cholesterol-fed male hamsters at 30 mg/kg/day after 14 days of treatment
Cricetinae gen. sp. [22] = assay: Effect of compound on alkaline phosphatase (ALKP) levels in 4th group of cholesterol-fed male hamsters at 100 mg/kg/day after 14 days of treatment; settings: Mesocricetus auratus
Mesocricetus auratus [23] = assay: Effect of compound on liver weight in 4th group of cholesterol-fed male hamsters at 100 mg/kg/day after 14 days of treatment
Rattus norvegicus [24] = assay: Effect of compound on very low-density lipoprotein cholesterol levels in 4th group of normal chow-fed male rats after a dose of 10 mg/kg/day; format: functional, organism-based
Outline: as §3

Cricetinae gen. sp. [25] = assay: Effect of compound on lactic dehydrogenase (LDH) levels in 3rd group of cholesterol-fed male hamsters at 30 mg/kg/day after 14 days of treatment; settings: Mesocricetus auratus
Rattus norvegicus [26] = assay: Effect of compound on very low-density lipoprotein cholesterol levels in 1st group of normal chow-fed male rats after a dose of 1 mg/kg/day; format: functional, organism-based
Outline: as §3

Cricetinae gen. sp. [27] = assay: Effect of compound on triglycerides level in 3rd group of cholesterol-fed male hamsters at 30 mg/kg/day after 14 days of treatment; settings: Mesocricetus auratus
Rattus norvegicus [28] = assay: Percent change in triglycerides in hypercholesterolemic rats at a dose of 100 mg/kg/day for 8 days; format: functional
Cricetinae gen. sp. [29] = assay: Effect of compound on very low-density lipoprotein cholesterol levels in 4th group of cholesterol-fed male hamsters at 100 mg/kg/day after 14 days of treatment; settings: Mesocricetus auratus
Rattus norvegicus [30] = assay: Effect of compound on triglyceride levels in 7th group of normal chow-fed male rats after a dose of 100 mg/kg/day; format: functional, organism-based
Outline: as §3

## CCN1CC(=O)N(c2cc(Cl)ccc2C)C1=S
Cricetinae gen. sp. [1]
  Level: 204 U l-1
Cricetinae gen. sp. [2]
  Change: -34%
Rattus norvegicus [3]
  Serum level: 45 mg/dL
Rattus norvegicus [4]
  Serum level: 4.33 µg/dL
Cricetinae gen. sp. [5]
  Serum level: 429 mg/dL
Rattus norvegicus [6]
  Change: 132%
Rattus norvegicus [7]
  Level: 815 U l-1
Cricetinae gen. sp. [8]
  Serum level: 5.8 µg/dL
Mesocricetus auratus [9]
  Liver weight: 8.5 g
Rattus norvegicus [10]
  Level: 1140 U l-1
Rattus norvegicus [11]
  Liver weight: 8.3 g
Rattus norvegicus [12]
  Liver weight: 7.3 g
Cricetinae gen. sp. [13]
  Serum level: 102 mg/dL
Rattus norvegicus [14]
  Serum level: 5.7 mg/dL
Rattus norvegicus [15]
  Serum level: 19 mg/dL
Cricetinae gen. sp. [16]
  Serum level: 136 mg/dL
Rattus norvegicus [17]
  Serum level: 101 mg/dL
Rattus norvegicus [18]
  Relative liver weight: 4.3%
Rattus norvegicus [19]
  Serum level: 56 mg/dL
Rattus norvegicus [20]
  Liver weight: 8.2 g
Mesocricetus auratus [21]
  Level: 112 U l-1
Cricetinae gen. sp. [22]
  Level: 136 U l-1
Mesocricetus auratus [23]
  Liver weight: 8.95 g
Rattus norvegicus [24]
  Serum level: 3.4 mg/dL
Cricetinae gen. sp. [25]
  Level: 823 U l-1
Rattus norvegicus [26]
  Serum level: 4.3 mg/dL
Cricetinae gen. sp. [27]
  Serum level: 433 mg/dL
Rattus norvegicus [28]
  Change: -19%
Cricetinae gen. sp. [29]
  Serum level: 81 mg/dL
Rattus norvegicus [30]
  Serum level: 12 mg/dL
